Data: ChEMBL document CHEMBL4038313, “Expanding the Antiviral Spectrum of 3-Fluoro-2-(phosphonomethoxy)propyl Acyclic Nucleoside Phosphonates: Diamyl Aspartate Amidate Prodrugs” (J Med Chem, 2017)

Assays:
[1] = test system: Human immunodeficiency virus 1; experiment: Antiviral activity against CXCR4-tropic HIV-1 NL4-3 infected in human TZM-bl cells assessed as inhibition of virus-induced cytopathic effect preincubated with cells for 30 mins followed by viral infection measured after 48 hrs in presence of p-24 HIV-1 Ag by luciferase reporter gene assay; assay type: functional, cell-based; settings: Human immunodeficiency virus 1, NL4-3, TZM-bl
How it was run: (§1)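 TZM-bl cells, 1 × 10^4 per well in DMEM with 10% FBS and 10 mM […], incubated 30 min at 37 °C with compound. Then HIV-1 NL4.3 (X4) or BaL (R5) added at 100 pg p24 Ag per well. After 48 h, cells lysed with luciferase substrate. Tat-induced luminescence read after 10 min dark incubation as a measure of replication.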

[2] = test system: Human immunodeficiency virus 1; experiment: Antiviral activity against CCR5 tropic HIV1 BaL infected in human TZM-bl cells assessed as inhibition of virus-induced cytopathic effect preincubated with cells for 30 mins followed by viral infection measured after 48 hrs in presence of p-24 HIV-1 Ag by luciferase reporter gene assay; assay type: functional, cell-based; settings: Human immunodeficiency virus 1, BaL; how it was run: as §1
[3] = Cytotoxicity against human TZM-bl cells assessed as cell viability by tetrazolium dye assay; assay type: cell-based
[4] = Selectivity index, ratio of CC50 for human TZM-bl cells to EC50 for CXCR4-tropic HIV-1 NL4-3 infected in human TZM-bl cells; assay type: toxicity, cell-based; settings: read-out: Ratio CC50/EC50
[5] = Selectivity index, ratio of CC50 for human TZM-bl cells to EC50 for CCR5 tropic HIV1 BaL infected in human TZM-bl cells; assay type: toxicity, cell-based; settings: read-out: Ratio CC50/EC50
Hepatitis B virus [6] = experiment: Antiviral activity against HBV ayw1 infected in human HepG2(2.2.15) cells assessed as reduction in viral replication by measuring extracellular viral DNA copy number after 6 days by real-time qPCR method; assay type: functional, cell-based; settings: ayw1, HepG2 2.2.15, 144 h
How it was run: (§2)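 HepG2.2.15 cells (two copies of HBV ayw1 genome), 1.5 × 10^4/well in DMEM with 2% FBS and 380 μg/mL G418. After 16–24 h, compound added in triplicate, medium with compound renewed at day 3. Supernatant collected at day 6, Pronase-treated, and extracellular HBV DNA measured by TaqMan qPCR (precore/core) against an HBV DNA standard curve. EC50/EC90 derived; CC50 by MTS uptake.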

[7] = Cytotoxicity against human HepG2.2.15 cells assessed as cell viability by tetrazolium dye uptake assay; assay type: cell-based, HepG2 2.2.15
How it was run: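 HepG2.2.15 cells (two integrated copies of HBV ayw1 genome) were seeded at 1.5 × 10^4 cells/well in DMEM with 2% FBS, 380 μg/mL G418, glutamine, antibiotics and nonessential amino acids. After 16−24 h, medium with various compound concentrations was added in triplicate and renewed on day 3. After 6 days of treatment, viability was read by MTS uptake and CC50 was calculated.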

[8] = Selectivity index, ratio of CC50 for HepG2.2.15 cells to EC50 for HBV ayw1 infected in human HepG2(2.2.15) cells assessed as reduction in viral replication by measuring extracellular viral DNA copy; how it was run: as §2
Human betaherpesvirus 5 [9] = experiment: Antiviral activity against Human cytomegalovirus AD169 infected in HEL cells assessed as inhibition of virus-induced cytopathic effect; assay type: functional, cell-based; settings: Human betaherpesvirus 5, AD169, HEL
How it was run: (§3)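 HEL fibroblast monolayers inoculated with 100 CCID50 HCMV (AD-169, Davis) or 20 PFU VZV (TK+ Oka, TK− 07-1). Adsorbed 1–2 h, inoculum removed, then incubated with compound dilutions. HCMV cytopathicity or VZV plaques scored once untreated infected controls reached completion. EC50 is 50% reduction. SI is CC50/EC50, and the potency ratio is the ratio of EC50s.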

Human betaherpesvirus 5 [10] = experiment: Antiviral activity against HCMV Davis strain infected in HEL cells assessed as inhibition of virus-induced cytopathic effect; assay type: functional, cell-based; settings: Human betaherpesvirus 5, Davis; how it was run: as §3
Human alphaherpesvirus 3 [11] = experiment: Antiviral activity against thymidine kinase expressing Varicella-Zoster virus Oka strain assessed as inhibition of plaque formation; assay type: functional; settings: Human alphaherpesvirus 3, strain Oka vaccine; how it was run: as §3
Human alphaherpesvirus 3 [12] = experiment: Antiviral activity against thymidine kinase deficient Varicella-Zoster virus 07-1 infected in HEL cells assessed as inhibition of plaque formation; assay type: functional, cell-based; settings: Human alphaherpesvirus 3, 07-1, HEL; how it was run: as §3
[13] = Cytotoxic activity against HEL cells assessed as alteration of cell morphology after 3 days by microscopic method; assay type: cell-based; settings: human
How it was run: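 HEL cells with compound; MCC is the lowest concentration giving microscopically detectable alteration of cell morphology.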

[14] = Stability of the compound in buffer of pH 1 at 2 mg after 6 hrs by 31P NMR spectroscopy; assay type: physicochemical; settings: pH 1, 6 h
How it was run: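 2.0 mg compound in 0.2 mL acetone-d6 plus 0.3 mL pH 1 buffer (equal parts 0.2 M HCl and 0.2 M KCl). In situ 31P NMR (202 MHz) at 37 °C, spectra every 30 min over 14 h.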

[15] = Stability of the compound in phosphate buffer of pH 8 at 1 mg after 2 hrs by 31P NMR spectroscopy; assay type: physicochemical; settings: pH 8, 2 h
How it was run: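 1 mg compound in 0.2 mL acetone-d6 plus 0.3 mL pH 8 buffer (0.1 M Na2HPO4 adjusted with 0.1 M HCl). In situ 31P NMR (202 MHz) at 37 °C, spectra every 30 min over 14 h.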

[16] = test system: Human immunodeficiency virus 1; experiment: Antiviral activity against CXCR4-tropic HIV-1 NL4-3 infected in human PHA-stimulated PBMC assessed as inhibition of viral replication by measuring reduction in p24 antigen production preincubated with cells for 30 mins followed by viral infection measured on day 10 post infection in presence of IL-2 by ELISA; assay type: functional; settings: Human immunodeficiency virus 1, NL4-3
How it was run: (§4)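 PBMCs stimulated with 2 μg/mL PHA for 3 days at 37 °C, then 5 × 10^5 cells/ml preincubated 30 min at 37 °C with serial compound dilutions plus 2 ng/mL IL-2. Infected with 1500 pg/well HIV-1 BaL or 500 pg/well other isolates. IL-2 re-added on days 3 and 6. Supernatant p24 Ag measured by ELISA at day 10. EC50 is 50% inhibition of replication.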

[17] = test system: Human immunodeficiency virus 1; experiment: Antiviral activity against CCR5 tropic HIV1 BaL infected in human PHA-stimulated PBMC assessed as inhibition of viral replication by measuring reduction in p24 antigen production preincubated with cells for 30 mins followed by viral infection measured on day 10 post infection in presence of IL-2 by ELISA; assay type: functional; settings: Human immunodeficiency virus 1, BaL; how it was run: as §4
[18] = Cytotoxicity against human PHA-stimulated PBMC assessed as cell viability by tetrazolium dye assay; assay type: cell-based
[19] = Selectivity index, ratio of CC50 for human PHA-stimulated PBMC to IC50 for CXCR4-tropic HIV-1 NL4-3 infected in human PHA-stimulated PBMC
[20] = Selectivity index, ratio of CC50 for human PHA-stimulated PBMCs to IC50 for CCR5 tropic HIV1 BaL infected in human PHA-stimulated PBMC
[21] = test system: Human immunodeficiency virus 1; experiment: Antiviral activity against tenofovir-resistant CXCR4-tropic HIV-1 NL4-3 harboring reverse transcriptase K65R mutant infected in human MT4 cells assessed as inhibition of viral replication inhibition of virus-induced cytopathic effect after 6 days by XTT dye based assay; assay type: functional, cell-based; settings: Human immunodeficiency virus 1, NL4-3, MT4, 144 h
How it was run: (§5)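 MT-4 cells, 1 × 10^4 per well, given compound dilutions and wild-type NL4-3 or K65R NL4-3. Virus titred to give 85–95% cell killing at day 6. Incubated 6 days at 37 °C, 5% CO2. Viability read by XTT at 450/650 nm. EC50 from CPE reduction and toxicity from uninfected drug wells, by four-parameter fit. Fold change is K65R EC50 over wild-type EC50.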

[22] = test system: Human immunodeficiency virus 1; experiment: Selectivity ratio of EC50 for tenofovir-resistant CXCR4-tropic HIV-1 NL4-3 harboring reverse transcriptase K65R mutant infected in human MT4 cells to EC50 for CXCR4-tropic HIV-1 NL4-3 infected in human MT4 cells; assay type: functional; how it was run: as §5
[23] = Cytotoxicity against human MT4 cells assessed as reduction in cell viability after 6 days by XTT tetrazolium dye-based assay; how it was run: as §5
[24] = Cytotoxic activity against HEL cells assessed as reduction in cell proliferation after 3 days by coulter counting method; assay type: cell-based; settings: human
How it was run: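 HEL cells seeded at 5 × 10^3/well, grown 24 h, then given compound for 3 days at 37 °C. Cell number counted by Coulter counter. CC50 is 50% reduction of proliferation relative to untreated controls, read from graphic plots.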

[25] = Half life in human plasma at 1 uM by HPLC-MS/MS method; assay type: ADME, cell-free
How it was run: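 Human plasma preincubated 10 min with pH 7.4 phosphate buffer at 37 °C. Compound added at final 1 μM and sampled at 0, 0.5, 1, 1.5 and 2 h into acetonitrile. Centrifuged and analysed by HPLC-MS/MS. t1/2 is the mean of two experiments.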

[26] = Half life in human liver microsomes at 0.1 uM in presence of NADPH by HPLC-MS/MS method; assay type: ADME, microsome
How it was run: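 Pooled human liver microsomes preincubated 10 min at 37 °C with an NADPH-regenerating system (1 mM NADP, 5 mM G6P, G6PDH) in pH 7.4 phosphate with 3 mM MgCl2 and 1 mM EDTA. Compound added at final 0.1 μM and sampled at 0–60 min into acetonitrile/methanol. Analysed by HPLC-MS/MS, mean of two experiments.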

[27] = Selectivity index, ratio of CC50 for human HEL cells to EC50 for HCMV AD-169 strain; how it was run: as §3
[28] = Selectivity index, ratio of CC50 for human HEL cells to EC50 for HCMV Davis strain; how it was run: as §3
[29] = test system: Human immunodeficiency virus 1; experiment: Antiviral activity against CXCR4-tropic HIV-1 NL4-3 infected in human MT4 cells assessed as inhibition of virus-induced cytopathic effect after 6 days by XTT dye based assay; assay type: functional, cell-based; settings: Human immunodeficiency virus 1, NL4-3, MT4, 144 h; how it was run: as §5
[30] = test system: Human immunodeficiency virus 1; experiment: Antiviral activity against HIV-1 infected in human MT4 cells measured on day 5 post-infection by trypan blue dye staining-based method; assay type: functional, cell-based; settings: Human immunodeficiency virus 1, MT4, 120 h
[31] = test system: Human immunodeficiency virus 2; experiment: Antiviral activity against HIV-2 infected in human MT4 cells measured on day 5 post-infection by trypan blue dye staining-based method; assay type: functional, cell-based; settings: Human immunodeficiency virus 2, MT4, 120 h
Hepatitis B virus [32] = experiment: Antiviral activity against HBV infected in human HepG2(2.2.15) cells assessed as decrease in extracellular HBV DNA levels after 12 days by dot blot analysis; assay type: functional, cell-based; settings: HepG2 2.2.15, 288 h

SMILES | EC50 [1] | EC50 [2] | CC50 [3] | selectivity ratio [4] | selectivity ratio [5] | EC50 (Hepatitis B virus [6]) | EC90 (Hepatitis B virus [6]) | CC50 [7] | Ratio CC50/EC50 [8] | EC50 (Human betaherpesvirus 5 [9]) | EC50 (Human betaherpesvirus 5 [10]) | EC50 (Human alphaherpesvirus 3 [11]) | EC50 (Human alphaherpesvirus 3 [12]) | MCC at 72 h [13] | IC50 [16] | IC50 [17] | CC50 [18] | Ratio CC50/IC50 [19] | Ratio CC50/IC50 [20] | CC50 at 72 h [24] | also measured
CCCCCOC(=O)C[C@H](NP(=O)(CO[C@H](CF)Cn1cc(C)c(=O)[nH]c1=O)Oc1ccccc1)C(=O)OCCCCC (stereo partly drawn) | > 43.4 µM | > 43.4 µM | 43.4 µM | < 1 | < 1 | 42.4 µM | > 100 µM | 33.5 µM | <1 | > 31.9 µM | > 31.9 µM | 19.7 µM | 23.1 µM | 159 µM | – | – | – | – | – | – | Stability [14]: Unstable; Stability [15]: Unstable
CCCCCOC(=O)C[C@H](NP(=O)(CO[C@@H](CF)Cn1cnc2c(=O)[nH]c(N)nc21)Oc1ccccc1)C(=O)OCCCCC (stereo partly drawn) | 0.073 µM | 0.06 µM | > 100 µM | > 1370 | > 1670 | 0.02 µM | 0.62 µM | > 100 µM | >5000 | 4.43 µM | 1.98 µM | 0.89 µM | 0.11 µM | 153 µM | 0.02 µM | 0.17 µM | 9.31 µM | 466 | 55 | 10.2 µM | EC50 [21]: 0.08 µM; Ratio EC50 [22]: 8; CC50 at 144 h [23]: > 1 µM; half-life at 1 µM [25]: 73 min; half-life at 0.1 µM [26]: 2 min; Ratio CC50/EC50 [27]: <10; Ratio CC50/EC50 [28]: <10; EC50 [29]: 0.01 µM
CCCCCOC(=O)C[C@H](NP(=O)(CO[C@H](CF)Cn1cnc2c(=O)[nH]c(N)nc21)Oc1ccccc1)C(=O)OCCCCC (stereo partly drawn) | 0.16 µM | 0.22 µM | > 100 µM | > 625 | > 455 | 0.13 µM | 2.86 µM | > 100 µM | >769 | 5.94 µM | 3.05 µM | 0.59 µM | 0.079 µM | 153 µM | 0.03 µM | 0.13 µM | 11.2 µM | 374 | 86 | 27.8 µM | Ratio CC50/EC50 [27]: <10; Ratio CC50/EC50 [28]: <10
Nc1ncnc2c1ncn2C[C@@H](CF)OCP(=O)(O)O | 5.95 µM | 6.47 µM | > 100 µM | > 17 | > 15 | > 1.65 µM | > 100 µM | > 100 µM | >61 | > 328 µM | > 328 µM | 98 µM | 131 µM | > 328 µM | 1.19 µM | 3.73 µM | > 100 µM | 84 | 27 | – | EC50 [30]: 8 µM; EC50 [31]: 8 µM; EC50 (Hepatitis B virus [32]): 1.2 µM
